Measurements gathered from unrelated publications.
Lines come from different studies, so protocols differ.
Target: Myosin-IIIb (MYO3B, Homo sapiens, UniProt Q8WXR4)
Residues used in one study (Q8WXR4 1-1341): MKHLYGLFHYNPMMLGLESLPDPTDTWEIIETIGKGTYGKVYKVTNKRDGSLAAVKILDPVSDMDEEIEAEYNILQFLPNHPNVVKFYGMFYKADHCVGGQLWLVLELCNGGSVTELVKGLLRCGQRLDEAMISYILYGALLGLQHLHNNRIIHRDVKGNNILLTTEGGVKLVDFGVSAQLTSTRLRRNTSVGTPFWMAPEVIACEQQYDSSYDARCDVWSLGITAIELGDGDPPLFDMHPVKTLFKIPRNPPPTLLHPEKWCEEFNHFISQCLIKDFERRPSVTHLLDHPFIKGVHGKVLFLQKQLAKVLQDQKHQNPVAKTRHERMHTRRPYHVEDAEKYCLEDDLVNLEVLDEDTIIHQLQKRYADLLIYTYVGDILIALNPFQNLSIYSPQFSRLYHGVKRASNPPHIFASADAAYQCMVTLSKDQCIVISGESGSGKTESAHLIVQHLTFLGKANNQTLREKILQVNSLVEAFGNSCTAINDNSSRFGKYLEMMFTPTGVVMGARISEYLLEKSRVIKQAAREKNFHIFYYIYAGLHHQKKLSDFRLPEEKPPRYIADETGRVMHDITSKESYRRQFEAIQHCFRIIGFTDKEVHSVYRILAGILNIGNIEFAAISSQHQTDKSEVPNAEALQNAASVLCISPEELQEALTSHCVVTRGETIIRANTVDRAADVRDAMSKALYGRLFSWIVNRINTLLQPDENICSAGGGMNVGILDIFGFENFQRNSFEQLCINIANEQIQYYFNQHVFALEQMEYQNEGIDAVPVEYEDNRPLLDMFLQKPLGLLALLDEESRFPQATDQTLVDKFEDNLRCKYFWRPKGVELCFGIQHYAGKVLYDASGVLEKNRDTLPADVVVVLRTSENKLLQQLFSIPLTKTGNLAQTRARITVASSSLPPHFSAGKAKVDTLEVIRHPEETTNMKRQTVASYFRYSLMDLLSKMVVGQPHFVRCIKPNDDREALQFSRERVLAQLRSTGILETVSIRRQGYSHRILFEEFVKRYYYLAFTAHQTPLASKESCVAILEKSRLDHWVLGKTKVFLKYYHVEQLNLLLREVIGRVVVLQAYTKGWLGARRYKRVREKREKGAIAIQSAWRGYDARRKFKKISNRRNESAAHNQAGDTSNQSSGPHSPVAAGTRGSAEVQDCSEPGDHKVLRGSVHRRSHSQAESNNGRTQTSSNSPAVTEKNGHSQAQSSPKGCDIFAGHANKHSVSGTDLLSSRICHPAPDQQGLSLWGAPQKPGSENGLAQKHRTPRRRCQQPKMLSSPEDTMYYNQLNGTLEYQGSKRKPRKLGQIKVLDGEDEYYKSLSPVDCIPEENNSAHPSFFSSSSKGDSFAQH

| SMILES | observed | method | concentration | remaining binding [%] |
| --- | --- | --- | --- | --- |
| N[C@H]1CCN(c2nccc(-c3cnn4ncccc34)n2)C1 | binding |  | 1 µM | 100 |
| COc1cnc(Nc2cccc(S(N)(=O)=O)c2)nc1N1CCN(c2ccccc2)CC1 | binding | competition with immobilised ligand | 1 µM | 100 |
| C[C@H](c1ccc(F)cc1)N(Cc1cccc(C(=O)O)c1)C(=O)c1cnc2ccccc2c1 | binding | competition with immobilised ligand | 1 µM | 100 |
| O=C(NCCCN1CCOCC1)c1ccc(Nc2ncc(Cl)c(-c3ccc(Cl)s3)n2)cc1 | binding | competition with immobilised ligand | 1 µM | 100 |
| C[C@@H](c1ccc(-n2cnc3c(N)ncnc32)cc1)N1CCc2nn(C)c(Cc3ccccc3)c2C1=O | binding | competition with immobilised ligand | 0.1 µM | 77 |
| CCC(=O)N[C@@H]1CC[C@H](C(=O)N(C)c2ccc(-c3nc4ccccc4o3)cc2)C1 | cell-free assay | competition with immobilised ligand | 1 µM | 100 |
| COc1ccnn2ncc(-c3ccnc(N(C)C)n3)c12 | binding |  | 1 µM | 100 |
| O=C(NCCCN1CCOCC1)c1ccc(Nc2nccc(-c3cc4ccccc4s3)n2)cc1 | binding | competition with immobilised ligand | 1 µM | 100 |
| O=C(N[C@H]1CCCCC/C=C\C2C[C@@]2(C(=O)O)NC(=O)[C@@H]2C[C@@H](Oc3ccncc3)CN2C1=O)OC1CCCC1 (stereo partly drawn) | binding | competition with immobilised ligand | 1 µM | 38 |
| CN(C)c1nccc(-c2cnc3ncccn23)n1 | binding |  | 1 µM | 79 |
| CC1=C(C#N)C(c2ccc3c(c2)c(NC(=O)c2ccccc2C)nn3C)C(C#N)=C(C)N1 | binding | competition with immobilised ligand | 1 µM | 100 |
| Cc1cnn2ncc(-c3ccnc(N(C)C)n3)c2c1 | binding |  | 1 µM | 80 |
| CCN1CCN(Cc2ccc(C(=O)Nc3ccc(C)c(Oc4ccc5c(c4)CC(=O)N5)c3)cc2C(F)(F)F)CC1 | binding | competition with immobilised ligand | 1 µM | 100 |
| O=C(c1ccc(Nc2ncc(Cl)c(-c3ccc(Cl)s3)n2)cc1)N1CCC(N2CCCC2)CC1 | binding | competition with immobilised ligand | 1 µM | 100 |
| C[C@@H]1CN(c2cc(-c3n[nH]c4ccc(OC5(C)CC5)cc34)ncn2)C[C@H](C)O1 | cell-free assay | competition with immobilised ligand | 0.1 µM | 89 |
| c1cnn2ncc(-c3ccnc(N4CCC45COC5)n3)c2c1 | binding |  | 1 µM | 100 |
| c1cncc(-c2cccc(Nc3nccc(NC4CCCCC4)n3)c2)c1 | binding | competition with immobilised ligand | 10 µM | 100 |
| C[C@@H]1CCN(c2nccc(-c3cnn4ncccc34)n2)C1 | binding |  | 1 µM | 100 |
| N#CC1(c2ccccn2)CCN(Cc2cc(C(=O)N3CCCC3)c(=O)n3ccccc23)CC1 | cell-free assay | competition with immobilised ligand | 1 µM | 100 |
| O=C(NCC1CCOCC1)c1n[nH]cc1NC(=O)c1c(F)cccc1F | binding | competition with immobilised ligand | 1 µM | 100 |
| CNC(=O)[C@@H]1CC[C@@H](n2c(-c3ccc4cnccc4c3)nc3ccc(C(=O)NCc4cccc(C(N)=O)c4)cc32)C1 | binding | competition with immobilised ligand | 1 µM | 98 |
